The source of these data is ChEMBL document CHEMBL1149152, “Selective, orally active gamma-aminobutyric acidA alpha5 receptor inverse agonists as cognition enhancers” (J Med Chem, 2004).

Usually Ki stands for the equilibrium dissociation constant of an inhibitor or competing ligand from its target.

The target of assay [1] is GABA-A receptor; alpha-1/beta-3/gamma-2 (Homo sapiens) (UniProt P14867+P18507+P28472). The assay can be described thus: Percentage modulation of submaximal (EC20) response to GABA in Xenopus oocytes expressing human GABA-A alpha-1-beta-3-gamma-2 subunits. Further: test concentration or dose not given here. Type of assay: cell-based. To be noted: Oocyte. In short, it runs like this: (§1)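 Two-electrode voltage clamp on Xenopus laevis oocytes transiently expressing human GABA-A receptor subtypes. Modulation of the submaximal GABA (EC20) ion current is expressed as a percentage. Values are the arithmetic mean ± SEM from at least three independent cells.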

The target in assay [2] is GABA-A receptor; alpha-3/beta-3/gamma-2 (Homo sapiens) (UniProt P18507+P28472+P34903). The assay can be described thus: Percentage modulation of submaximal (EC20) response to GABA in Xenopus oocytes expressing human GABA-A alpha-3-beta-3-gamma-2 subunits. Further: test concentration or dose not given here. To be noted: Oocyte. Format: cell-based. In short, it runs like this:
as §1

Assay [3] addresses GABA-A receptor; alpha-2/beta-3/gamma-2 (Homo sapiens) (UniProt P18507+P28472+P47869). Briefly: Percentage modulation of submaximal (EC20) response to GABA in Xenopus oocytes expressing human GABA-A alpha-2-beta-3-gamma-2 subunits. Further: test concentration or dose not given here. Format: cell-based. To be noted: Oocyte. Put shortly:
as §1

For assay [4], the target named is T1, GABA-A receptor; alpha-1/beta-3/gamma-2 (Homo sapiens, UniProt P14867+P18507+P28472).
T1 sequence (P14867 whole entry): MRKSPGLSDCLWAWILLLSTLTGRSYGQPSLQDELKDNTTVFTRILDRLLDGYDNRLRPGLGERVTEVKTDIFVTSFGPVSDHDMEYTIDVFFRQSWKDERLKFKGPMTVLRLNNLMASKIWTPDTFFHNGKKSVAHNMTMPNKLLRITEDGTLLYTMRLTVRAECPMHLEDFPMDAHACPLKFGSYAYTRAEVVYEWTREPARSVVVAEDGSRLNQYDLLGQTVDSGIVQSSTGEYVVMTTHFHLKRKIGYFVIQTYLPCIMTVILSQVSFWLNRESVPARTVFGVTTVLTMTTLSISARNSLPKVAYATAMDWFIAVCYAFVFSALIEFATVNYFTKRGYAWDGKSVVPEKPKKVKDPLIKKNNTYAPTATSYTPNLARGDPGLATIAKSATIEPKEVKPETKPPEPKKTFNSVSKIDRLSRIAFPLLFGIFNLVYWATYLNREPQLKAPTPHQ
T1 sequence (P18507 whole entry): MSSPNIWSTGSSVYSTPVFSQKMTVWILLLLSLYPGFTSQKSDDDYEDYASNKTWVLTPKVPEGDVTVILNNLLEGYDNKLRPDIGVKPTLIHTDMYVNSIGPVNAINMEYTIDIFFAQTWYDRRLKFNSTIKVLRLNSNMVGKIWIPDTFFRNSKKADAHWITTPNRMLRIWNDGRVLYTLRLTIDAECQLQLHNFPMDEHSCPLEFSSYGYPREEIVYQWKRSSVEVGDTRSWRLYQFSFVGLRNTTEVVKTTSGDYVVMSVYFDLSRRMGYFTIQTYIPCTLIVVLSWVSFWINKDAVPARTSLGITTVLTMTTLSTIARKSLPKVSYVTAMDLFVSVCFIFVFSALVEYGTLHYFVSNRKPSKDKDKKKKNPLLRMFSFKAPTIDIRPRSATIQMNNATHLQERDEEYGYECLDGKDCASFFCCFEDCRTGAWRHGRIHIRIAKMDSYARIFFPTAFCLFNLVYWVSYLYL
T1 sequence (P28472 whole entry): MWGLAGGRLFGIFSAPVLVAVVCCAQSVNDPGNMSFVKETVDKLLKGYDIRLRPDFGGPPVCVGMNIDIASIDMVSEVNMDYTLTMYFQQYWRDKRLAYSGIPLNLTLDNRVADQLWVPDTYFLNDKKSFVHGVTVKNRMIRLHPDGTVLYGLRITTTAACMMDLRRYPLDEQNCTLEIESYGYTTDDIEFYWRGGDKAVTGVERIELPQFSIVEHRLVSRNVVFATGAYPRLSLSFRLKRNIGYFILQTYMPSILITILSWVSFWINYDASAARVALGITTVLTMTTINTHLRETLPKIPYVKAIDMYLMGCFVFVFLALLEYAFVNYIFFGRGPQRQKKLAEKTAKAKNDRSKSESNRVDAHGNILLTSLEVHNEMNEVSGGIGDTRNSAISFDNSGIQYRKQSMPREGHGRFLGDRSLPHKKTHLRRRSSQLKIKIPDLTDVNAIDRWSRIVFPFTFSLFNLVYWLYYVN
The assay can be described thus: Displacement of [3H]-Ro- 15-1788 from human GABA-A alpha-1-beta-3-gamma-2 receptor subunits expressed in Xenopus oocytes. Type of assay: cell-based, Oocyte. Put shortly: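 Radioligand binding to recombinant human GABA-A receptor subtypes, measuring displacement of [3H]Ro 15-1788. Ki values are the mean of at least two independent determinations, with SEM given where at least three were performed.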

Assay [5] concerns the target T2, GABA-A receptor; alpha-3/beta-3/gamma-2 (Homo sapiens, UniProt P18507+P28472+P34903).
T2 sequence (P18507 whole entry): T1 sequence (P18507 whole entry)
T2 sequence (P28472 whole entry): T1 sequence (P28472 whole entry)
T2 sequence (P34903 whole entry): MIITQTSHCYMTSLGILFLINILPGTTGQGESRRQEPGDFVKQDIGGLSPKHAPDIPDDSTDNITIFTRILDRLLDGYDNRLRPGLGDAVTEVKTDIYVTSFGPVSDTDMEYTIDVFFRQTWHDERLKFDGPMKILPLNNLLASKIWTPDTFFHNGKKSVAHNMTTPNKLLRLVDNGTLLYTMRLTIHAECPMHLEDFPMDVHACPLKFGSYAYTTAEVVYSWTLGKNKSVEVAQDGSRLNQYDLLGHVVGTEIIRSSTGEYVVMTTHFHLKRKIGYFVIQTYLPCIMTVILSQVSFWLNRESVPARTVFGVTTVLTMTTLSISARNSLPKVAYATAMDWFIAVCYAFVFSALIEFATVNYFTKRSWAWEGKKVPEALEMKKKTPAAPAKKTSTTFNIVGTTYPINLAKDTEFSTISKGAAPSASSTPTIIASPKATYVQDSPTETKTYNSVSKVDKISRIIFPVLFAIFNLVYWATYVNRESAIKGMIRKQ
Briefly: Displacement of [3H]-Ro- 15-1788 from human GABA-A alpha-3-beta-3-gamma-2 receptor subunits expressed in Xenopus oocytes. Format: cell-based, Oocyte. Put shortly: (§2)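 Radioligand displacement of [3H]Ro 15-1788 from recombinant human GABA-A receptor subtypes. Ki values are the mean of at least two independent determinations, with SEM given where at least three were performed.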
On the technique in general: Loss of bound radioactivity is the signal in a displacement assay; it reports binding, not function.

For assay [6], the target named is T3, GABA-A receptor; alpha-5/beta-3/gamma-2 (Homo sapiens, UniProt P18507+P28472+P31644).
T3 sequence (P18507 whole entry): T1 sequence (P18507 whole entry)
T3 sequence (P28472 whole entry): T1 sequence (P28472 whole entry)
T3 sequence (P31644 whole entry): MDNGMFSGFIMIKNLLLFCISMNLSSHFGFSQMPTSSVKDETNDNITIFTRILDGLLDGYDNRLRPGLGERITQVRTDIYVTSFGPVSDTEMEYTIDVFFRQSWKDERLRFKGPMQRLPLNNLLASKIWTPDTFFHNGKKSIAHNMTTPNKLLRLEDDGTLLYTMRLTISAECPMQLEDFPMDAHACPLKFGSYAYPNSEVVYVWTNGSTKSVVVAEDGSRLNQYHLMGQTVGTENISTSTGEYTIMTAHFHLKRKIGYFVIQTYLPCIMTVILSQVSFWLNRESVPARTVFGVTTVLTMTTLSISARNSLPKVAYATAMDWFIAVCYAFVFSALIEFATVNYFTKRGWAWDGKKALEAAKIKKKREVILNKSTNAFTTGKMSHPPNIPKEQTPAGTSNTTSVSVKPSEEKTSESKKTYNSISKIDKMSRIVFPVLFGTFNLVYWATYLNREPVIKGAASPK
Briefly: Displacement of [3H]-Ro- 15-1788 from human GABA-A alpha-5-beta-3-gamma-2 receptor subunits expressed in Xenopus oocytes. Type of assay: cell-based, Oocyte. In short, it runs like this:
as §2

The target in assay [7] is T4, GABA-A receptor; alpha-2/beta-3/gamma-2 (Homo sapiens, UniProt P18507+P28472+P47869).
T4 sequence (P18507 whole entry): T1 sequence (P18507 whole entry)
T4 sequence (P28472 whole entry): T1 sequence (P28472 whole entry)
T4 sequence (P47869 whole entry): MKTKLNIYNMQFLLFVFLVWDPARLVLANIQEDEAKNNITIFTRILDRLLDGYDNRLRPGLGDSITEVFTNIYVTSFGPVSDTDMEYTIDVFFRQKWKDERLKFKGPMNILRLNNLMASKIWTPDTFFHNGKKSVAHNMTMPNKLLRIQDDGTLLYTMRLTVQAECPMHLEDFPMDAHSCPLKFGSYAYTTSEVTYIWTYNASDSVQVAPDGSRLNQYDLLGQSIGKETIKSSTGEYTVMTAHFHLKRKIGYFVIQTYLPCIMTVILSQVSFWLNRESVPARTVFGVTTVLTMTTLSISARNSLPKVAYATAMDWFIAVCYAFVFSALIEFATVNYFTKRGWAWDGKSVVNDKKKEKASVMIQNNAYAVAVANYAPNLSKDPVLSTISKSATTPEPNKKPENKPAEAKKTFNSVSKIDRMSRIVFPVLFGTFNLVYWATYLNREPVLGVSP
The assay can be described thus: Displacement of [3H]-Ro- 15-1788 from human GABA-A alpha-2-beta-3-gamma-2 receptor subunits expressed in Xenopus oocytes. Format: cell-based, Oocyte. Put shortly:
as §2

The target of assay [8] is GABA-A receptor; alpha-5/beta-3/gamma-2 (Homo sapiens) (UniProt P18507+P28472+P31644). The assay can be described thus: Percentage modulation of submaximal (EC20) response to GABA in Xenopus oocytes expressing human GABA-A alpha-5-beta-3-gamma-2 subunits. Further: test concentration or dose not given here. To be noted: Oocyte. Format: cell-based. Put shortly:
as §1

For `Cc1cc(-c2nnc3c4ccccc4c(OCc4cn(C)nn4)nn23)no1`, the Efficacy in assay [1] is -4%; in assay [2], 4%; in assay [3], 12%; in assay [8], -29%. Besides, the Ki in assay [4] was found to be 0.88 nM; in assay [5], 0.61 nM; in assay [6], 0.66 nM; in assay [7] it was 0.58 nM.

Consider `Cc1cc(-c2nnc3c4ccccc4c(OCc4cnn(C)n4)nn23)no1`, for which the Efficacy in assay [1] was -5%; in assay [2] it was -3%; in assay [3], 9%; in assay [8], -35%. Besides, the Ki in assay [4] was determined as 1.3 nM; in assay [5], 0.8 nM; in assay [6] it was 0.87 nM; in assay [7] it was 0.64 nM.

Turning to `Cc1cc(-c2nnc3c4ccccc4c(OCc4cnnn4C)nn23)no1`, the Efficacy in assay [1] was -8%; in assay [2], -6%; in assay [3] it was -25%; in assay [8], -33%. In addition, the Ki in assay [4] was determined as 4.2 nM; in assay [5] it was 5.2 nM; in assay [6], 2 nM; in assay [7] it was 2.8 nM.

For the molecule `Cc1cc(-c2nnc3c4ccccc4c(OCc4ccccn4)nn23)no1`, the Efficacy is -2% in assay [1], -4% in assay [2] and -46% in assay [8]. Also, the Ki amounted to 0.93 nM in assay [4], 0.96 nM in assay [5], 0.62 nM in assay [6] and 1.5 nM in assay [7].

In the case of `CNC1=Nc2ccc(Cl)cc2C(c2ccccc2)=[N+]([O-])C1`, the Efficacy was 165% in assay [1], 173% in assay [2] and 101% in assay [3].

`CCc1c(C(=O)OC)ncc2[nH]c3cc(OC)c(OC)cc3c12`: the Efficacy was -36% in assay [1], -52% in assay [2], -34% in assay [3] and -52% in assay [8]. Moreover, the Ki in assay [4] is 16 nM; in assay [5] it was 10 nM; in assay [6], 2.3 nM; in assay [7], 11 nM.

For `Cc1cccc(COc2nn3c(-c4ccccc4)nnc3c3c2C2CCC3CC2)n1`, the Ki in assay [4] amounted to 170 nM; in assay [5], 25 nM; in assay [6], 2.9 nM; in assay [7] it was 46 nM. The Efficacy in assay [8] is 15%.

With `Cc1cccc(COc2nn3c(-c4ccoc4)nnc3c3c2C2CCC3CC2)n1`, the Efficacy is -4% in assay [2], -6% in assay [3] and -24% in assay [8]. Besides, the inhibition constant Ki in assay [4] turned out to be 250 nM; in assay [5], 40 nM; in assay [6] it was 3.1 nM; in assay [7] it was 63 nM.

For `Cc1cccc(COc2nn3c(-c4ccsc4)nnc3c3c2C2CCC3CC2)n1`, the Efficacy in assay [1] is 17%; in assay [2], 38%; in assay [3] it was 9%. For the same molecule, the Ki in assay [4] turned out to be 270 nM; in assay [5], 48 nM; in assay [6], 3.7 nM; in assay [7], 110 nM.

For the molecule `Cc1cccc(COc2nn3c(-c4cc(C)on4)nnc3c3c2C2CCC3CC2)n1`, the figures for the Efficacy in assay [2], in assay [3] and in assay [8] were -1%, 15% and -29%, respectively. Further, the inhibitory constant (Ki) in assay [4] was determined as 280 nM; in assay [5], 41 nM; in assay [6] it was 4.6 nM; in assay [7], 86 nM.

`Cc1cccc(COc2nn3c(-c4cc(C)on4)nnc3c3ccccc23)n1`: the Ki in assay [4] came to 0.88 nM; in assay [5], 1.3 nM; in assay [6], 0.79 nM; in assay [7], 1.6 nM. Moreover, the Efficacy in assay [8] was -15%.

In the case of `Cc1cccc(COc2nn3c(-c4nc(C)no4)nnc3c3c2C2CCC3CC2)n1`, the Efficacy in assay [1] is -15%; in assay [2], -21%; in assay [3], -10%; in assay [8], -35%. Further, the Ki in assay [4] was determined as 74 nM; in assay [5] it was 7.6 nM; in assay [6], 1.1 nM; in assay [7], 17 nM.
